Compounds with a hit are over-represented: about 3.5% of the library has one in this group of screens.
MrgX1 PAM: human MrgX1 positive allosteric modulation, primary screen; Q96LB2; MrgX1-HEK293, Fluo-4 calcium flux, FDSS; stronger effect = higher value; B-score at 10 µM; 310,000 compounds, 0.63% hits; AID 588675;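 active = plate-corrected calcium response at least 3 library SD above typical, normal starting fluorescence, not activating the receptor alone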;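 note: compound read alongside a low EC10 to EC30 dose of BAM8-22 agonist; peak minus trough fluorescence over baseline measured at the second addition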
Target sequence (Q96LB2 whole entry, looked up): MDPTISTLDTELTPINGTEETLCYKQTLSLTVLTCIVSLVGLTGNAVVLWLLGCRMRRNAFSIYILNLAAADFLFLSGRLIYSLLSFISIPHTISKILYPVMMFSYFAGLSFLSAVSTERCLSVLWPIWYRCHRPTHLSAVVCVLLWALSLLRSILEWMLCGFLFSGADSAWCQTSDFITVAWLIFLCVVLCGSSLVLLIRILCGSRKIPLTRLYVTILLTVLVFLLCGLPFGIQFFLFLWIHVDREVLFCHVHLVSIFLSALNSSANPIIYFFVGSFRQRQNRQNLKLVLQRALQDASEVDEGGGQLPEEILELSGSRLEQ
MrgX1 agonist: agonists of human MrgX1 receptor. B-score at 10 µM. MrgX1-HEK293 cells, Fluo-4 calcium fluorescence, agonist mode; stronger effect = higher value. 310,000 compounds, 0.44% hits. AID 588627. Q96LB2;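 active = calcium response B-score plate-corrected fluorescence ratio at least 3 library SD, with starting fluorescence B-score inside 5 SD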
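Test system: HEK293 cells stably expressing human MrgX1 receptor; Input: fifteen thousand cells per well; Dosing: compound delivered in addition one of three; Schedule: overnight seeding, then 1 h dark dye loading; Technique: Fluo-4 NW calcium fluorescence; Measure: B-scored fluorescence response ratio; Controls: positive and negative controls per plate.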
RGS4 block: inhibitors of human RGS4; HEK293 M3R/RGS4 inducible, Fluo-4 calcium flux; stronger effect = higher value; triggered by carbachol at its EC20; P49798; 310,000 compounds, 0.45% hits; B-score at 10 µM; AID 463165;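 active = B-score, a plate-corrected calcium signal, over three deviations above library mean, with baseline fluorescence within five deviations of library mean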;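 note: RGS4 expression induced by doxycycline in cells with stable M3 receptor; B-score is computed from the integrated fluorescence ratio over baseline after carbachol; higher B-score means a larger calcium signal and so more RGS4 inhibition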
Target sequence (P49798 whole entry, looked up): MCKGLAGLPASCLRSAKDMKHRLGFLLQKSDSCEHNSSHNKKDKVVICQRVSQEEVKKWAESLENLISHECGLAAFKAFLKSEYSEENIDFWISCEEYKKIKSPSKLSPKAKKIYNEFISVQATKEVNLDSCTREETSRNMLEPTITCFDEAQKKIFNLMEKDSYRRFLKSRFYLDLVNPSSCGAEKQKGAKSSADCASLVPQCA
MrgX1 antagonist: human MrgX1 receptor antagonism, primary screen | MRGX1-HEK293 calcium flux, Fluo-4, BAM8-22 antagonism; stronger effect = lower value | B-score at 10 µM | 310,000 compounds, 1.3% hits | AID 588676;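 active = calcium-response B-score plate-corrected more than 3 library SD below zero, starting fluorescence within 5 deviations, no agonist response on first addition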;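 note: peak minus trough fluorescence over baseline after final BAM8-22 challenge near maximal dose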
RGS4 act: potentiators or activators of RGS4 | HEK293 M3R/inducible RGS4, carbachol calcium flux Fluo4; stronger effect = lower value | 310,000 compounds, 0.92% hits | B-score at 10 µM;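 active = B-score of the integrated calcium signal more than 4 SD below the library mean, with starting fluorescence not abnormally high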;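 note: negative B-score means reduced calcium response which marks RGS4 activation or potentiation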
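Assay system: Inducible-RGS4 HEK293 cells carrying M3 receptor | Schedule: Compound preincubation 20 min at room temperature before agonist | Signal: Kinetic calcium fluorescence imaging with Fluo4-AM dye, 2 µM | Read-out basis: B score from integrated fluorescence ratio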
RGS4 activ val: RGS4 activation, validation assay; shares compounds with RGS4 act; HEK293 M3R/RGS4 inducible, carbachol calcium flux Fluo4; inhibition, % at 10 µM; 1,100 compounds, 89% hits; AID 602282;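 active = inhibition above 3 SD of the buffer control wells, cut at about 41% in these data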;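 note: signal is the integrated peak-minus-minimum Fluo4 fluorescence over baseline ratio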
RGS4 act ctr: counter-screen for RGS4 activators: effect in non-induced cells. 1,100 compounds, 82% hits. HEK293 M3R non-induced RGS4, Fluo4 calcium flux; after carbachol challenge at its EC90. shares compounds with RGS4 act. inhibition, % at 10 µM;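 active = inhibition exceeding 3 SD of buffer-only control wells, cut at about 26% in these data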;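 note: percent drop in integrated peak-minus-baseline over baseline Fluo4 ratio after carbachol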
* = called active by the depositor; i = inactive; . = not tested or not shown.

SMILES	MrgX1 PAM	MrgX1 agonist	RGS4 block	MrgX1 antagonist	RGS4 act	RGS4 activ val	RGS4 act ctr
CCCC1Oc2ccccc2C(=O)N(CC(=O)c2ccc3c(c2)OCCO3)C1=O (stereo not given)	i	i	i	i	-9*	58*	0
COc1ccc(C2SCC(=O)N2CCc2ccc(OC)c(OC)c2)cc1 (stereo not given)	i	i	i	i	i	.	.
COc1ccc(-c2cc(C(=O)N(C)CC(=O)Nc3cccc(F)c3)c3ccccc3n2)cc1	i	i	i	i	-8.2*	70*	28*
Cc1cc(/C=C(/C#N)c2nc3ccccc3[nH]2)c(C)n1-c1cc(C(=O)O)cc(C(=O)O)c1	.	.	i	.	-7.9*	52*	44*
O=C(NCc1ccc(F)cc1)C1CCCN1C(=O)Nc1cccc(F)c1 (stereo not given)	i	i	i	i	i	.	.
Fc1cccc(-c2cc3nc4c(c(NCc5ccco5)n3n2)CCCC4)c1	i	i	i	i	-8.1*	86*	45*
CCN(CC)c1ccc(N=C2C(=O)Nc3ccccc32)cc1	i	i	i	i	-11*	84*	39*
CN(C)CCOC(C)(c1ccccc1)c1ccccn1 (stereo not given)	i	i	i	i	i	.	.
COc1cccc(-c2ccc(NC(=O)C3CCCN(Cc4cnn(C(C)C)c4)C3)cc2)c1 (stereo not given)	i	i	i	i	-11*	92*	79*
CCCCc1nc2cc(C(=O)NCc3nccn3CC)ccc2o1	i	i	i	i	-9.1*	92*	78*
CCCCCc1ccc(OCCC[n+]2ccccc2)c(CCCCC)c1	i	i	i	i	i	.	.
Cc1ccc(COc2ccc(CNCCCN3CCCCCC3=O)cc2)cc1	i	i	i	i	-12*	93*	65*
CC(=O)Oc1ccc(N(C(C)=O)S(=O)(=O)c2ccc3ccccc3c2)cc1	i	i	i	i	i	.	.
CCOc1ccc(S(=O)(=O)Nc2nc3ccccc3nc2-n2ccc(=NC(=O)c3ccccc3C)cc2)cc1	i	i	i	i	i	.	.
O=C1c2oc3ccccc3c(=O)c2C(c2cccc(O)c2)N1CCCN1CCOCC1 (stereo not given)	i	i	i	i	-8.9*	85*	37*
COc1cc(OC)cc(-c2nnc(SCC(=O)N(C(C)C)C(C)C)o2)c1	i	i	i	i	i	.	.
Cc1ccc(Oc2ccc(NC(=O)Cn3ccsc3=N)cc2)cc1	i	45*	i	i	-8.8*	89*	52*
Cc1ccc(S(=O)(=O)N2CCN(C(=O)c3ccc([N+](=O)[O-])cc3)C2)cc1	i	i	i	i	i	.	.
COc1ccc(CCNC(=O)CCCN2C(=O)c3ccccc3C2=O)cc1	i	i	i	i	i	.	.
CCOC(=O)C1CCCN(C(=O)c2cn(-c3ccccc3)nc2-c2cccnc2)C1 (stereo not given)	i	i	i	i	i	.	.
CCN(CC(=O)Nc1ccc(NC(C)=O)cc1)C(=O)COc1ccccc1Cc1ccccc1	i	i	i	i	i	.	.
S=c1[nH]nc(-c2ccc(Cl)cc2)n1Cc1ccccc1	i	i	i	i	-8.9*	81*	36*
c1ccc(-c2ccc(Oc3cc(N4CCOCC4)nc(-c4ccccc4)n3)cc2)cc1	i	i	i	i	i	.	.
COCCN(C(=O)Nc1ccccc1OC)c1nc2ccccc2s1	i	i	i	i	-7.7*	92*	91*
COc1ccc(/C=C/CN2CCC(CO)(Cc3ccccc3Cl)CC2)cc1	i	i	i	i	-9.7*	89*	40*
SMILES	MrgX1 PAM	MrgX1 agonist	RGS4 block	MrgX1 antagonist	RGS4 act	RGS4 activ val	RGS4 act ctr
CCSc1nc2c(c(=O)[nH]1)C(c1ccncc1)C(C(=O)OC(C)C)=C(C)N2 (stereo not given)	i	i	i	i	i	.	.
CC1CCCCC1NC(=O)c1cccc(S(=O)(=O)N2CCN(C)CC2)c1 (stereo not given)	i	i	i	i	i	.	.
c1ccc(N2CCN(c3cnccn3)CC2)nc1	i	i	i	i	-8.4*	0	0
CC(=O)NN1C(=O)/C(=C\c2ccc(Cl)cc2)SC1=S	i	i	i	i	-12*	0	0
Cc1ccc(Cc2c(C)nc3nc(SCC(=O)NCCCN4CCCC4)nn3c2C)cc1	i	i	i	i	-9.6*	41*	0
Cc1cccc2c1cnn2C(=O)Nc1ccccc1Cl	i	i	i	i	i	.	.
C[C@@]12C(=O)N(c3ccc(F)cc3)C(=O)N1[C@@H]1c3ccccc3OC[C@@H]1[C@H]2c1ccccc1	i	i	i	i	i	.	.
O=C(c1cc(-c2cccc(Cl)c2)nc2ccccc12)N1CCN(c2ccccn2)CC1	i	i	i	i	-8.4*	56*	0
Cc1ccc(OCc2cc(C(=O)N3CCc4sccc4C3)no2)cc1C	i	i	i	i	-7.7*	81*	44*
COc1c(C)cc(C(=O)C2CCCN(Cc3c(C)n(C)n(-c4ccccc4)c3=O)C2)cc1C (stereo not given)	i	i	i	i	i	.	.
c1ccc(-n2nnnc2Cc2nnnn2-c2ccccc2)cc1	i	i	i	i	i	.	.
C/C(O)=c1/ccc2cccc3nc(C)nc1c23	i	i	i	i	-8.3*	74*	69*
Cc1ccc(NC(=O)c2cc(C(C)(C)C)nn2Cc2ccccc2)cc1	i	i	i	i	-7.6*	95*	82*
O=C(COC(=O)c1cc(S(=O)(=O)N2CCOCC2)ccc1O)NCCc1ccccc1	i	i	i	i	-9.5*	0	0
CCCOc1ccc(OCCN2CCCC(C)C2)cc1 (stereo not given)	i	i	i	i	-9.8*	92*	50*
CSc1ccc(CN2CCC(Oc3cccc(C(=O)N4CCCC4)c3)CC2)cc1	i	i	i	i	i	.	.
CCCCS(=O)(=O)/C=C\C=C/S(=O)(=O)CCCC	i	33*	i	i	i	.	.
